Active and inactive are the calls of the source.
Columns and labels:
[1] = tested on: Vibrio harveyi; experiment: Antimutagenic activity in Vibrio harveyi BB7XM assessed as inhibition of nitroquinoline-N-oxide-induced revertant colonies; format: functional
Outline: (§1)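 Revertants induced by 4-nitroquinoline-N-oxide (final 40 ng/ml) with versus without test compound; TA100 at 37 °C, V. harveyi strains at 30 °C in BOSS medium. Three independent repetitions; inhibition % = 100 − (R1/R2 × 100); 25–40% moderate, ≥40% strong.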

[2] = tested on: Mus musculus; experiment: Antinociceptive activity in albino CD-1 mouse assessed as reduction in licking and biting time during phase 1 at 97.51 mg/kg, ip administered 30 mins prior to formalin challenge relative to control; format: functional; parameters: scale not given: the % may be the effect or the level left
[3] = tested on: Vibrio harveyi; experiment: Mutagenic activity in Vibrio harveyi BB7 assessed as mutagenicity index at 40 ng/ml; format: organism-based; details: in vivo
Outline: (§2)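 Ames TA100 liquid pre-incubation (minimal medium, 37 °C) and V. harveyi assay (BOSS medium, 30 °C); test at 40 ng/ml, triplicate. Mutagenic index = induced revertants / spontaneous revertants (DMSO control); M.I. ≥2 considered mutagenic.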

[4] = tested on: Mus musculus; experiment: Anticonvulsant activity in albino CD-1 mouse assessed as protection against maximal electroshock-induced seizure at 30 to 300 mg/kg, ip measured after 2.0 hrs; format: functional; details: CD-1, ip, read-out: MED
Outline: (§3)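 Male CD-1 mice (16–26 g), compound suspended in 0.5% methylcellulose/water, i.p. at 30, 100, 300 mg/kg; four mice per group, each used once. Electroconvulsion by electrical stimulus 0.2 s at 50 Hz; protection scored at 0.5 and 2 h. Value is minimum dose showing activity.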

[5] = tested on: Vibrio harveyi; experiment: Antimutagenic activity in Vibrio harveyi BB7 assessed as inhibition of nitroquinoline-N-oxide-induced revertant colonies; format: functional; outline: as §1
[6] = tested on: Mus musculus; experiment: Antinociceptive activity in albino CD-1 mouse assessed as reduction in licking and biting time during phase 2 at 97.51 mg/kg, ip administered 30 mins prior to formalin challenge measured between 25.0 to 30.0 mins relative to control; format: functional; parameters: scale not given: the % may be the effect or the level left
[7] = tested on: Mus musculus; experiment: Antinociceptive activity in albino CD-1 mouse assessed as reduction in licking and biting time during phase 2 at 97.51 mg/kg, ip administered 30 mins prior to formalin challenge measured between 20.0 to 25.0 mins relative to control; format: functional; parameters: scale not given: the % may be the effect or the level left
[8] = species: Rattus norvegicus; experiment: Displacement of [3H]BTX from voltage-sensitive sodium channel site2 in rat cerebral cortex at 100 uM measured after 60.0 mins by scintillation counting; format: tissue-based
[9] = tested on: Mus musculus; experiment: Neurotoxicity in albino CD-1 mouse assessed as motor performance by measuring time spent in chimney at 97.51 mg/kg, ip administered 30 mins prior to chimney test (reference value: 6.29 +/- 2.48 sec); format: toxicity, organism-based; details: in vivo
[10] = tested on: Salmonella typhimurium; experiment: Antimutagenic activity in Salmonella typhimurium TA100 assessed as inhibition of nitroquinoline-N-oxide-induced revertant colonies by Ames test; format: functional, Salmonella enterica subsp. enterica serovar Typhimurium; outline: as §1
[11] = tested on: Salmonella typhimurium; experiment: Mutagenic activity in Salmonella typhimurium TA100 assessed as mutagenicity index at 40 ng/ml by Ames test; format: toxicity, organism-based; details: salmonella enterica subsp. enterica serovar typhimurium; outline: as §2
[12] = tested on: Mus musculus; experiment: Antinociceptive activity in albino CD-1 mouse assessed as reduction in licking and biting time during phase 2 at 97.51 mg/kg, ip administered 30 mins prior to formalin challenge measured between 15.0 to 30.0 mins relative to control; format: functional; parameters: scale not given: the % may be the effect or the level left
[13] = tested on: Mus musculus; experiment: Anticonvulsant activity in ip dosed albino CD-1 mouse assessed as protection against 6 Hz current-induced seizure measured after 2.0 hrs; format: functional
Outline: (§4)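 6-Hz psychomotor test: corneal stimulation 32 mA, 0.2 ms monopolar rectangular pulses at 6 Hz for 3 s, mice restrained then released to observation cage. Protected if normal exploratory behaviour resumes within 10 s. Doses 30, 100, 300 mg/kg i.p.; read at 0.5 and 2 h; minimum active dose.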

[14] = tested on: Mus musculus; experiment: Anticonvulsant activity in albino CD-1 mouse assessed as protection against subcutaneous pentylenetetrazole-induced seizure at 30 to 300 mg/kg, ip measured after 2.0 hrs; format: functional
Outline: (§5)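 Male CD-1 mice given compound i.p. (0.5% methylcellulose suspension) at 30, 100, 300 mg/kg, four per group; pentylenetetrazole 85 mg/kg s.c. at 0.5 or 2 h. Absence of clonic convulsions (≥5 s) over 30 min observation counts as protection. Minimum active dose reported.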

[15] = tested on: Mus musculus; experiment: Anticonvulsant activity in ip dosed albino CD-1 mouse assessed as protection against maximal electroshock-induced seizure; format: functional; details: CD-1, ip
Outline: (§6)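 Quantitative work at time of peak effect previously estimated in screening; groups of six mice given various i.p. doses until ≥3 points within 10–90% seizure protection (MES or scPTZ) or minimal motor impairment on rotarod (10 rpm, failure to hold ≥1 min).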

[16] = Protective index, ratio of TD50 for neurotoxicity in ip dosed albino CD-1 mouse to ED50 for anticonvulsant activity in ip dosed maximal electoshock-induced seizure albino CD-1 mouse model; format: toxicity, organism-based; details: in vivo, read-out: Ratio TD50/ED50
Outline: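 Protective index computed as TD50 (rotarod) divided by ED50 (MES or scPTZ), both from probit analysis on groups of six i.p.-dosed mice.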

[17] = tested on: Mus musculus; experiment: Neurotoxicity in albino CD-1 mouse assessed as motor impairment at 30 to 300 mg/kg mg/kg, ip measured after 0.5 hrs by rotarod test; format: toxicity, organism-based; details: in vivo
Outline: (§7)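 Rotarod in male CD-1 mice at 0.5 and 2 h after i.p. 30, 100 or 300 mg/kg (methylcellulose suspension); motor impairment = inability to keep balance on rod turning at 10 rpm for at least 1 min. Minimum neurotoxic dose reported.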

[18] = tested on: Vibrio harveyi; experiment: Mutagenic activity in Vibrio harveyi BB7XM assessed as mutagenicity index at 40 ng/ml; format: organism-based; details: in vivo; outline: as §2
[19] = tested on: Mus musculus; experiment: Anticonvulsant activity in ip dosed albino CD-1 mouse assessed as protection against maximal electroshock-induced seizure measured as time to peak effect; format: functional; outline: as §6
[20] = tested on: Mus musculus; experiment: Anticonvulsant activity in ip dosed albino CD-1 mouse assessed as protection against subcutaneous pentylenetetrazole-induced seizure measured as time to peak effect; format: functional; outline: as §6
[21] = tested on: Mus musculus; experiment: Antinociceptive activity in albino CD-1 mouse assessed as reduction in licking and biting time during phase 2 at 97.51 mg/kg, ip administered 30 mins prior to formalin challenge measured between 15.0 to 20.0 mins relative to control; format: functional; parameters: scale not given: the % may be the effect or the level left
[22] = tested on: Mus musculus; experiment: Anticonvulsant activity in albino CD-1 mouse assessed as protection against subcutaneous pentylenetetrazole-induced seizure at 30 to 300 mg/kg, ip measured after 0.5 hrs; format: functional; outline: as §5
[23] = tested on: Mus musculus; experiment: Neurotoxicity in albino CD-1 mouse assessed as motor impairment at 30 to 300 mg/kg mg/kg, ip measured after 2 hrs by rotarod test; format: toxicity, organism-based; details: in vivo; outline: as §7
[24] = tested on: Mus musculus; experiment: Anticonvulsant activity in ip dosed albino CD-1 mouse assessed as protection against 6 Hz current-induced seizure measured after 0.5 hrs; format: functional; details: CD-1, ip, read-out: MED; outline: as §4
[25] = tested on: Mus musculus; experiment: Anticonvulsant activity in albino CD-1 mouse assessed as protection against maximal electroshock-induced seizure at 30 to 300 mg/kg, ip measured after 0.5 hrs; format: functional; details: CD-1, ip, read-out: MED; outline: as §3
[26] = Neurotoxicity in ip dosed albino CD-1 mouse assessed as motor impairment by rotarod test; format: toxicity, organism-based; details: in vivo; outline: as §6

Compound: COc1ccccc1N1CCN(C(=O)CN2C(=O)CC(C)(c3ccccc3)C2=O)CC1 (stereo unspecified)
- inhibition (INH) [1]: 51%
- Activity [2]: 85.5%
- Activity_index [3]: 1.2
- minimal effective dose [4]: 300 mg/kg
- inhibition (INH) [5]: 45%
- Activity [6]: 98%
- Activity [7]: 100%
- inhibition [8]: 44.6%
- Time [9]: 8.43 s
- inhibition (INH) [10]: 42%
- Activity_index [11]: 0.6
- Activity [12]: 99.3%
- MED [13]: inactive
- MED [14]: inactive
- ED50 [15]: 97.5 mg/kg
- selectivity ratio [16]: 2.46
- MTC [17]: 300 mg/kg
- Activity_index [18]: 0.9
- Time [19]: 0.5 h
- Time [20]: 0.5 h
- Activity [21]: 100%
- MED [22]: inactive
- MTC [23]: 300 mg/kg
- minimal effective dose [24]: 100 mg/kg
- minimal effective dose [25]: 100 mg/kg
- TD50 [26]: 240 mg/kg

From ChEMBL document CHEMBL3616366, “Design, synthesis and biological activity of new amides derived from 3-methyl-3-phenyl-2,5-dioxo-pyrrolidin-1-yl-acetic acid” (Eur J Med Chem, 2015)
